Values after ≈ are worked out from the molar mass of the structure shown. Active and inactive are the calls of the source. The rule behind the calls is not given here.
Columns and labels:
Staphylococcus aureus [1] = assay: Antibacterial activity against methicillin-resistant Staphylococcus aureus SK1 by broth dilution method; assay type: functional
Staphylococcus aureus [2] = assay: Antibacterial activity against Staphylococcus aureus TISTR 1466 by broth dilution method; assay type: functional
Method in brief: (§1)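 MIC found by 2-fold serial dilution in Mueller Hinton broth following CLSI (2002) recommendations. Test substances dissolved in DMSO. Vancomycin and gentamycin run as reference drugs.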

Escherichia coli = assay: Antibacterial activity against Escherichia coli TISTR 780 by broth dilution method; assay type: functional; method in brief: as §1
Salmonella typhimurium = assay: Antibacterial activity against Salmonella typhimurium TISTR 292 by broth dilution method; assay type: functional, Salmonella enterica subsp. enterica serovar Typhimurium; method in brief: as §1
NCI-H187 = assay: Cytotoxicity against human NCI-H187 cells by resazurin reduction assay; assay type: functional, cell-based
KB = assay: Cytotoxicity against human KB cells by resazurin reduction assay; assay type: functional, cell-based
MCF7 = assay: Cytotoxicity against human MCF7 cells by resazurin reduction assay; assay type: functional, cell-based
[3] = Homo sapiens, NCI-H187, read-out: IC50
[4] = Homo sapiens, KB, read-out: IC50
[5] = Salmonella enterica subsp. enterica serovar Typhimurium
[6] = Homo sapiens, MCF7, read-out: IC50

Row | Molecule | MIC (Staphylococcus aureus [1]) | MIC (Staphylococcus aureus [2]) | MIC (Escherichia coli) | MIC (Salmonella typhimurium; Salmonella enterica) [µg/mL] | IC50 (NCI-H187; [3]) [µM] | IC50 (KB; [4]) [µM] | MIC (Salmonella typhimurium; [5]) | IC50 (MCF7; [6]) [µM] | IC50 (NCI-H187; nci-h187) | IC50 (KB; kb) | IC50 (MCF7; mcf7)
1 | COc1ccc2c(c1)[nH]c1cc(OC)c(O)cc12 [CLAUSENAWALLINE D] | inactive | inactive | 128 µg/mL (≈ 526 µM) | 128 (≈ 526 µM) |  |  |  |  |  |  | 
2 | Cc1cc2c([nH]c3ccccc32)c2c1OC(C)(C)C=C2 [GRINIMIBINE] | inactive | inactive | 128 µg/mL (≈ 486 µM) |  | 58.9 | 263 | inactive | 28.8 |  |  | 
3 | GENTAMICIN |  |  | 0.25 µg/mL |  |  |  | 0.125 µg/mL |  |  |  | 
4 | COc1ccc2c(c1)[nH]c1cc(O)c(C=O)cc12 | 128 µg/mL (≈ 531 µM) | inactive | inactive | 128 (≈ 531 µM) | 45.9 | 181 |  | 69.1 |  |  | 
5 | Cc1cc2c([nH]c3ccc4c(c32)C=CC(C)(C)O4)c(-c2c(O)c(C)cc3c2[nH]c2ccc4c(c23)C=CC(C)(C)O4)c1O [CLAUSENAWALLINE A] | 128 µg/mL (≈ 230 µM) | 64 µg/mL (≈ 115 µM) | inactive | 128 (≈ 230 µM) |  |  |  |  |  |  | 
6 | COc1cc2[nH]c3c(CC=C(C)C)c(O)c(C=O)cc3c2c(-c2cc3c(cc2O)[nH]c2ccccc23)c1O [CLAUSENAWALLINE B] | 16 µg/mL (≈ 31.6 µM) | 8 µg/mL (≈ 15.8 µM) | 128 µg/mL (≈ 253 µM) | 128 (≈ 253 µM) |  |  |  |  |  |  | 
7 | COC(=O)c1cc2c(cc1OC)[nH]c1ccccc12 [CLAUSINE L] | inactive | inactive | 128 µg/mL (≈ 501 µM) | 128 (≈ 501 µM) |  |  |  |  | Not Active | Not Active | Not Active
8 | COc1cc2[nH]c3ccc(O)c(-c4c(O)c(C)cc5c4[nH]c4ccc6c(c45)C=CC(C)(C)O6)c3c2cc1C [CLAUSENAWALLINE E] | 8 µg/mL (≈ 15.9 µM) | 8 µg/mL (≈ 15.9 µM) | 128 µg/mL (≈ 254 µM) | 128 (≈ 254 µM) |  |  |  |  |  |  | 
9 | CN[C@H](CC(C)C)C(=O)N[C@H]1C(=O)N[C@@H](CC(N)=O)C(=O)N[C@H]2C(=O)N[C@H]3C(=O)N[C@H](C(=O)N[C@H](C(=O)O)c4cc(O)cc(O)c4-c4cc3ccc4O)[C@H](O)c3ccc(c(Cl)c3)Oc3cc2cc(c3O[C@@H]2O[C@H](CO)[C@@H](O)[C@H](O)[C@H]2O[C@H]2C[C@](C)(N)[C@H](O)[C@H](C)O2)Oc2ccc(cc2Cl)[C@H]1O [VANCOMYCIN] |  | 0.25 µg/mL (≈ 0.173 µM) |  |  |  |  |  |  |  |  | 
10 | COc1ccc2c(c1)[nH]c1cc(OC)c(C=O)cc12 [LANSINE] | inactive | inactive | 128 µg/mL (≈ 501 µM) |  |  |  | inactive |  | Not Active | Not Active | Not Active
11 | COc1cc2[nH]c3ccccc3c2cc1C=O [GLYCOSININE] | 128 µg/mL (≈ 568 µM) | inactive | inactive | 128 (≈ 568 µM) | 18.2 | 103 |  | 111 |  |  | 
12 | COC(=O)c1cc2c(cc1O)[nH]c1ccccc12 [MUKONIDINE] | 64 µg/mL (≈ 265 µM) | 64 µg/mL (≈ 265 µM) | 128 µg/mL (≈ 531 µM) | 32 (≈ 133 µM) | 134 |  |  | 205 |  | Not Active | 
13 | COC(=O)c1cc2c(cc1OC)[nH]c1cc(OC)ccc12 [CLAUSZOLINE C] | inactive | inactive | 128 µg/mL (≈ 449 µM) | 128 (≈ 449 µM) |  |  |  |  | Not Active | Not Active | Not Active
14 | COC(=O)c1ccc2[nH]c3ccccc3c2c1 | inactive | inactive | 128 µg/mL (≈ 568 µM) | 128 (≈ 568 µM) | 95.8 | 59.7 |  | 170 |  |  | 
15 | COc1cc2[nH]c3ccccc3c2cc1O | inactive | inactive | 128 µg/mL (≈ 600 µM) | 128 (≈ 600 µM) | 27.4 | 213 |  | 31.4 |  |  | 
16 | COc1ccc2c(c1)[nH]c1ccc(C=O)cc12 [CLAUSZOLINE K] | 128 µg/mL (≈ 568 µM) | inactive | 128 µg/mL (≈ 568 µM) |  |  |  | inactive |  | Not Active | Not Active | Not Active
17 | COc1ccc2c(c1)[nH]c1c(CC=C(C)C)c(O)c(C=O)cc12 | inactive | inactive | 128 µg/mL (≈ 414 µM) | 128 (≈ 414 µM) | 42.3 |  |  | 53.9 |  | Not Active | 
18 | COC(=O)c1cc2c([nH]c3ccccc32)c(O)c1-c1c(O)c(C=O)cc2c1[nH]c1cc(OC)ccc12 [CLAUSENAWALLINE F] | 64 µg/mL (≈ 133 µM) | 64 µg/mL (≈ 133 µM) | 128 µg/mL (≈ 266 µM) |  | 4.5 | 10.2 | inactive | 62.3 |  |  | 
19 | COc1cccc2c1C(=O)c1c(O)c3c(c(O)c1C2=O)C[C@@](O)(C(=O)CO)C[C@@H]3O[C@H]1C[C@H](N)[C@H](O)[C@H](C)O1 [DOXORUBICIN] |  |  |  |  | 0.1 | 1.7 |  | 16.8 |  |  | 
20 | Cc1cc2c([nH]c3ccc4c(c32)C=CC(C)(C)O4)c2c1OC(C)(C)C=C2 [CLAUSENAWALLINE C] | inactive | inactive | 128 µg/mL (≈ 371 µM) | 128 (≈ 371 µM) |  |  |  |  | Not Active | Not Active | Not Active
21 | O=Cc1cc2c(cc1O)[nH]c1ccccc12 [MUKONAL] | 64 µg/mL (≈ 303 µM) | inactive | 128 µg/mL (≈ 606 µM) | 128 (≈ 606 µM) |  |  |  |  | Not Active | Not Active | Not Active
22 | CC(C)=CCc1c(O)c(C=O)cc2c1[nH]c1cc(O)ccc12 [7-HYDROXYHEPTAPHYLLINE] | 4 µg/mL (≈ 13.5 µM) | 8 µg/mL (≈ 27.1 µM) | 64 µg/mL (≈ 217 µM) | 64 (≈ 217 µM) | 19.6 | 107 |  |  |  |  | Not Active
23 | Cc1c2ccncc2c(C)c2c1[nH]c1ccccc12 [ELLIPTECINE] |  |  |  |  | 3.1 | 5.2 |  |  |  |  | 
24 | CC(C)=CCc1c(O)c(C=O)cc2c1[nH]c1ccccc12 [HEPTAPHYLLINE] | inactive | inactive | 128 µg/mL (≈ 458 µM) | 128 (≈ 458 µM) | 20.2 | 94.2 |  | 171 |  |  | 
25 | COC(=O)c1ccc2[nH]c3cc(OC)ccc3c2c1 [CLAUSINE C] | inactive | inactive | inactive | 128 (≈ 501 µM) |  |  |  |  | Not Active | Not Active | Not Active
26 | CC1(C)C=Cc2c(ccc3[nH]c4cc(O)c(C=O)cc4c23)O1 [CLAURAILAS D] | 128 µg/mL (≈ 436 µM) | inactive | 64 µg/mL (≈ 218 µM) | 128 (≈ 436 µM) | 60.8 | 293 |  | 66.1 |  |  | 
